Measurements collected from several papers.
Each line is one published result; the experiments were not run side by side.
Target: Serine/threonine-protein kinase 10 (STK10, Homo sapiens, UniProt O94804)

Structure (SMILES)	observed	method	tested at	remaining binding
FC(F)(F)Oc1cccc(-c2cnc3ccc(-c4ccncc4)nn23)c1	binding	competition with immobilised ligand	5 µM	0.3%
N[C@@H]1CCN(c2nccc(-c3cnn4ncccc34)n2)C1	binding		1 µM	100%
c1cncc(-c2cccc(Nc3nccc(NC4CCCCC4)n3)c2)c1	binding	competition with immobilised ligand	10 µM	38%
CN(C)C(=O)Cn1cc(-c2nc([C@@](C)(c3ccc(-c4cnc(N)nc4)cc3)C3CC3)no2)cn1	cell-free assay	competition with immobilised ligand	1 µM	89%
O=C(NCC1CCOCC1)c1n[nH]cc1NC(=O)c1c(F)cccc1F	binding	competition with immobilised ligand	1 µM	100%
CN(C)c1nccc(-c2cnc3ncccn23)n1	binding		1 µM	100%
O=C(NCCCN1CCOCC1)c1ccc(Nc2nccc(-c3cc4ccccc4s3)n2)cc1	binding	competition with immobilised ligand	1 µM	94%
CS(=O)(=O)c1cc(C2(NC(=O)c3cncc4c3cnn4-c3ccc(F)cc3)CC2)ccn1	cell-free assay	competition with immobilised ligand	1 µM	99%
O=C(c1ccc(Nc2ncc(Cl)c(-c3ccc(Cl)s3)n2)cc1)N1CCC(N2CCCC2)CC1	binding	competition with immobilised ligand	1 µM	28%
Cn1cc(Cl)c2c(Oc3c(F)cc(Nc4cc(Cl)nc(N)n4)cc3F)ccnc21	cell-free assay	competition with immobilised ligand	0.1 µM	100%
COc1cnc(Nc2cccc(S(N)(=O)=O)c2)nc1N1CCN(c2ccccc2)CC1	binding	competition with immobilised ligand	1 µM	100%
O=C(c1ccc(Nc2nccc(-c3cc4ccccc4s3)n2)cc1)N1CCC(N2CCCC2)CC1	binding	competition with immobilised ligand	1 µM	58%
C[C@H]1CCN(c2nccc(-c3cnn4ncccc34)n2)C1	binding		1 µM	100%
CCN1CCN(Cc2ccc(C(=O)Nc3ccc(C)c(Oc4ccc5c(c4)CC(=O)N5)c3)cc2C(F)(F)F)CC1	binding	competition with immobilised ligand	1 µM	3.2%
C[C@@H]1CN(c2cc(-c3nn(C)c4ccc(OC5(C)CC5)cc34)ncn2)C[C@H](C)O1	cell-free assay	competition with immobilised ligand	1 µM	91%
CN(C)c1nccc(-c2cnn3ncccc23)n1	binding		1 µM	100%
CC(=O)N1CCC(c2ccc(C(=O)NC3=NCCN3)cc2C(F)(F)F)CC1	cell-free assay	competition with immobilised ligand	1 µM	100%
c1cnn2ncc(-c3ccnc(N4CCC45COC5)n3)c2c1	binding		1 µM	91%
CS(=O)(=O)NCC[C@H](NC(=O)c1cncc2c1cnn2-c1ccc(F)cc1)c1ccnc(S(C)(=O)=O)c1	cell-free assay	competition with immobilised ligand	1 µM	100%
CN(CCCC(F)(F)F)c1nccc(-c2cnn3ncccc23)n1	binding		1 µM	100%
